Test results from ChEMBL document CHEMBL1124808, “The synthesis and antiallergy activity of 1-(aryloxy)-4-(4-arylpiperazinyl)-2-butanol derivatives” (1990).

What was measured:
[1] = test system: Rattus norvegicus; assay: Percent change in volume of foot edema of test compound to that of positive control was determined at a dose of 31.6 mg/kg in rat; -41/-61; format: functional
[2] = test system: Rattus norvegicus; assay: Percent change in volume of foot edema of test compound to that of positive control was determined at a dose of 31.6 mg/kg in rat; -26/-74; format: functional
[3] = test system: Rattus norvegicus; assay: Percent change in volume of foot edema of test compound to that of positive control was determined at a dose of 10 mg/kg in rat; -46/-83; format: functional
[4] = test system: Rattus norvegicus; assay: Percent change in volume of foot edema of test compound to that of positive control was determined at a dose of 3.16 mg/kg in rat; -32/-78; format: functional
[5] = test system: Rattus norvegicus; assay: Percent change in volume of foot edema of test compound to that of positive control was determined at a dose of 31.6 mg/kg in rat; -90/-83; format: functional
[6] = test system: Rattus norvegicus; assay: Percent change in volume of foot edema of test compound to that of positive control was determined at a dose of 31.6 mg/kg in rat; -64/-73; format: functional
[7] = test system: Rattus norvegicus; assay: Percent change in volume of foot edema of test compound to that of positive control was determined at a dose of 10 mg/kg in rat; -15/-73; format: functional
[8] = test system: Rattus norvegicus; assay: Percent change in volume of foot edema of test compound to that of positive control was determined at a dose of 31.6 mg/kg in rat; -25/-93
[9] = test system: Rattus norvegicus; assay: Percent change in volume of foot edema of test compound to that of positive control was determined at a dose of 10 mg/kg in rat; -39/-72; format: functional
[10] = test system: Rattus norvegicus; assay: Percent change in volume of foot edema of test compound to that of positive control was determined at a dose of 31.6 mg/kg in rat; -57/-83; format: functional
[11] = test system: Rattus norvegicus; assay: Percent change in volume of foot edema of test compound to that of positive control was determined at a dose of 10 mg/kg in rat; -41/-59; format: functional
[12] = test system: Rattus norvegicus; assay: Percent change in volume of foot edema of test compound to that of positive control was determined at a dose of 31.6 mg/kg in rat; -77/-67; format: functional
[13] = test system: Rattus norvegicus; assay: Percent change in volume of foot edema of test compound to that of positive control was determined at a dose of 31.6 mg/kg in rat; -42/-81; format: functional
[14] = test system: Rattus norvegicus; assay: Percent change in volume of foot edema of test compound to that of positive control was determined at a dose of 10 mg/kg in rat; -73/-59; format: functional
[15] = species: Cavia porcellus; assay: Dose that protects 50% of guinea pig from collapse was determined in guinea pig anaphylaxis assay; format: functional; settings: read-out: PD50
How it was run: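 Guinea pigs dosed by gavage (10 mL/kg) with compound in 0.5% Tween 80/water; reference theophylline 100 mg/kg po. At 1–24 h, exposed in chamber to aerosolized 1% (w/v) egg albumin at 10 L air/min for up to 5 min; protected if no collapse within 5 min. PD50 by Litchfield and Wilcoxon.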

[16] = test system: Rattus norvegicus; assay: Percent change in volume of foot edema of test compound to that of positive control was determined at a dose of 3.16 mg/kg in rat; -8/-67; format: functional
[17] = test system: Rattus norvegicus; assay: Percent change in volume of foot edema of test compound to that of positive control was determined at a dose of 31.6 mg/kg in rat; -87/-67; format: functional
[18] = test system: Rattus norvegicus; assay: Percent change in volume of foot edema of test compound to that of positive control was determined at a dose of 10 mg/kg in rat; -54/-72; format: functional
[19] = test system: Rattus norvegicus; assay: Percent change in volume of foot edema of test compound to that of positive control was determined at a dose of 31.6 mg/kg in rat; -60/-74; format: functional
[20] = test system: Rattus norvegicus; assay: Oral Antiallergic activity in the passive foot anaphylaxis (PFA) assay of various amines at the dose of 3.16 mg/kg; -4/-78; format: functional
[21] = test system: Rattus norvegicus; assay: Percent change in volume of foot edema of test compound to that of positive control was determined at a dose of 31.6 mg/kg in rat; -79/-81; format: functional
[22] = test system: Rattus norvegicus; assay: Percent change in volume of foot edema of test compound to that of positive control was determined at a dose of 10 mg/kg in rat; -36/-88; format: functional
[23] = test system: Rattus norvegicus; assay: Percent change in volume of foot edema of test compound to that of positive control was determined at a dose of 10 mg/kg in rat; -40/-81; format: functional
[24] = test system: Rattus norvegicus; assay: Percent change in volume of foot edema of test compound to that of positive control was determined at a dose of 3.16 mg/kg in rat; -20/-78; format: functional
[25] = test system: Rattus norvegicus; assay: Percent change in volume of foot edema of test compound to that of positive control was determined at a dose of 31.6 mg/kg in rat; -56/-65; format: functional
[26] = test system: Rattus norvegicus; assay: Percent change in volume of foot edema of test compound to that of positive control was determined at a dose of 10 mg/kg in rat; -49/-81; format: functional
[27] = test system: Rattus norvegicus; assay: Percent change in volume of foot edema of test compound to that of positive control was determined at a dose of 31.6 mg/kg in rat; -27/-65; format: functional
[28] = test system: Rattus norvegicus; assay: Percent change in volume of foot edema of test compound to that of positive control was determined at a dose of 10 mg/kg in rat; -38/-88; format: functional
[29] = test system: Rattus norvegicus; assay: Percent change in volume of foot edema of test compound to that of positive control was determined at a dose of 31.6 mg/kg in rat; -87/-83; format: functional
[30] = test system: Rattus norvegicus; assay: Percent change in volume of foot edema of test compound to that of positive control was determined at a dose of 31.6 mg/kg in rat; -65/-78; format: functional
[31] = test system: Rattus norvegicus; assay: Percent change in volume of foot edema of test compound to that of positive control was determined at a dose of 10 mg/kg in rat; -43/-77; format: functional

CN(CCC(O)COc1ccccc1)CCN(C)c1ccccc1.O=C(O)C(=O)O (configuration not stated) gave a PFA [1] of -41.
COc1cc(N2CCN(CCC(O)COc3ccccc3)CC2)cc(OC)c1OC.O=C(O)C(=O)O (configuration not stated) showed a PFA [2] of -26.
In the case of Cl.NC(=O)c1ccc(OCC(O)CCN2CCN(c3ccccc3)CC2)cc1 (configuration not stated), the PFA [3] is reported as -46, the PFA [4] is reported as -32 and the PFA [5] is reported as -90.
In the case of Cl.Cl.N#Cc1ccc(OCC(O)CCN2CCN(c3ccccc3)CC2)cc1 (configuration not stated), the PFA [6] is reported as -64 and the PFA [7] is reported as -15.
CC(=O)c1ccc(OCC(O)CCN2CCN(c3ccccc3)CC2)cc1.Cl.Cl (configuration not stated) was tested, and the PFA [8] was -25.
In the case of CC(C)(C)c1ccc(OCC(O)CCN2CCN(c3ccccc3)CC2)cc1.Cl (configuration not stated), the PFA [9] is reported as -39 and the PFA [10] is reported as -57.
Compound Cc1ccc(N2CCN(CCC(O)COc3ccc(F)cc3)CC2)cc1.Cl.Cl (configuration not stated) has a PFA [11] of -41 and a PFA [12] of -77.
Compound O=C(O)/C=C\C(=O)O.c1ccc(OCCCCN2CCN(c3ccccc3)CC2)cc1 has a PFA [13] of -42.
Work on Cl.OC(CCN1CCN(c2ccc(Cl)cc2)CC1)COc1ccc(F)cc1 (configuration not stated) yielded a PFA [14] of -73, an ED50 [15] of 7.85 mg/kg and a PFA [16] of -8. The PFA [17] was -87.
Work on Cc1ccc(N2CCN(CCC(O)COc3ccc(Cl)cc3)CC2)cc1.Cl (configuration not stated) yielded a PFA [18] of -54, a PFA [19] of -60 and a PFA [20] of -4.
With Cc1cc(OCC(O)CCN2CCN(c3ccccn3)CC2)ccc1Cl.Cl.Cl (configuration not stated) the PFA [21] was -79 and the PFA [22] was -36.
COc1ccc(N2CCN(CCC(O)COc3ccc(Cl)cc3)CC2)cc1.Cl.Cl (configuration not stated) gave a PFA [21] of -79 and a PFA [23] of -40.
For OC(CCN1CCN(c2ccccc2)CC1)COc1ccc(Br)cc1 (configuration not stated), the PFA [24] was -20, the PFA [25] was -56 and the PFA [26] was -49.
With OC(CCN1CCN(c2ccccc2Cl)CC1)COc1ccccc1 (configuration not stated) the PFA [27] was -27.
CC(=O)c1ccc(N2CCN(CCC(O)COc3ccc(F)cc3)CC2)cc1 (configuration not stated) was tested, and the PFA [28] was -38 and the PFA [29] was -87.
OC(CCN1CCN(c2ccc(Cl)cc2)CC1)COc1ccccc1 (configuration not stated) was tested, and the PFA [30] was -65 and the PFA [31] was -43.
